# Experimental data taken from ChEMBL document CHEMBL4190362, “Synthesis, biological evaluation and quantitative structure-active relationships of 1,3-thiazolidin-4-one derivatives. A promising chemical scaffold endowed with high antifungal potency and low cytotoxicity” (Eur J Med Chem, 2017).
# Experiments:
# [1] = tested on: Klebsiella oxytoca; test: Antibacterial activity against Klebsiella oxytoca assessed as inhibition of microbial growth incubated for 18 to 22 hrs by broth microdilution method; type: functional
# In short: (§1)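 Broth microdilution in Mueller-Hinton II broth following NCCLS recommendations; compounds dissolved in DMSO.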
# [2] = tested on: Enterococcus faecalis; test: Antibacterial activity against Streptococcus faecalis assessed as inhibition of microbial growth incubated for 18 to 22 hrs by broth microdilution method; type: functional; in short: as §1
# [3] = tested on: Streptococcus alpha-hemolyticus (Streptococcus sp.); test: Antibacterial activity against Streptococcus Streptococcus alpha hemolyticus assessed as inhibition of microbial growth incubated for 18 to 22 hrs by broth microdilution method
# [4] = tested on: Nakaseomyces glabratus; test: Antifungal activity against Candida glabrata clinical isolates assessed as inhibition of microbial growth incubated for 24 hrs by broth microdilution method; type: functional
# In short: (§2)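 Twenty-two clinical Candida isolates (8 C. albicans, 4 C. glabrata, 3 C. tropicalis, 3 C. krusei, 2 C. parapsilosis, 2 C. sake) were identified by colony morphology and biochemistry and subcultured at 35 °C for purity. Compounds were dissolved in DMSO and tested by broth microdilution in Sabouraud dextrose broth per NCCLS/CLSI/EUCAST guidance. Values are geometric mean MIC per species (µg/mL).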
# [5] = tested on: Candida parapsilosis; test: Antifungal activity against Candida parapsilosis clinical isolates assessed as inhibition of microbial growth incubated for 24 hrs by broth microdilution method; type: functional; details: Lodderomyces parapsilosis; in short: as §2
# [6] = tested on: Staphylococcus aureus; test: Antibacterial activity against Staphylococcus aureus assessed as inhibition of microbial growth incubated for 18 to 22 hrs by broth microdilution method; type: functional; in short: as §1
# [7] = tested on: Escherichia coli; test: Antibacterial activity against Escherichia coli assessed as inhibition of microbial growth incubated for 18 to 22 hrs by broth microdilution method; type: functional; in short: as §1
# [8] = tested on: Enterobacter; test: Antibacterial activity against Enterobacter spp. assessed as inhibition of microbial growth incubated for 18 to 22 hrs by broth microdilution method; type: functional; in short: as §1
# [9] = tested on: Candida albicans; test: Antifungal activity against Candida albicans clinical isolates assessed as inhibition of microbial growth incubated for 24 hrs by broth microdilution method; type: functional; in short: as §2
# [10] = tested on: Staphylococcus warneri; test: Antibacterial activity against Staphylococcus warneri assessed as inhibition of microbial growth incubated for 18 to 22 hrs by broth microdilution method; type: functional; in short: as §1
# [11] = tested on: Proteus mirabilis; test: Antibacterial activity against Proteus mirabilis assessed as inhibition of microbial growth incubated for 18 to 22 hrs by broth microdilution method; type: functional; in short: as §1
# [12] = tested on: [Candida] sake; test: Antifungal activity against Candida sake clinical isolates assessed as inhibition of microbial growth incubated for 24 hrs by broth microdilution method; type: functional; details: Fermentozyma sake; in short: as §2
# [13] = tested on: Pichia kudriavzevii; test: Antifungal activity against Candida krusei clinical isolates assessed as inhibition of microbial growth incubated for 24 hrs by broth microdilution method; type: functional; in short: as §2
# [14] = tested on: Candida tropicalis; test: Antifungal activity against Candida tropicalis clinical isolates assessed as inhibition of microbial growth incubated for 24 hrs by broth microdilution method; type: functional; in short: as §2
SMILES,MIC [1],MIC [2],MIC [3],MIC [4],MIC [5],MIC [6],MIC [7],MIC [8],MIC [9],MIC [10],MIC [11],MIC [12],MIC [13],MIC [14]
CCCCCC/C(C)=N\N=C1/NC(=O)CS1,≥ 256 µg/mL,≥ 256 µg/mL,≥ 256 µg/mL,2 µg/mL,16 µg/mL,≥ 256 µg/mL,≥ 256 µg/mL,≥ 256 µg/mL,2 µg/mL,≥ 256 µg/mL,≥ 256 µg/mL,16 µg/mL,16 µg/mL,2 µg/mL
CC1CCC/C(=N/N=C2\NC(=O)CS2)C1 (centres undefined),≥ 256 µg/mL,≥ 256 µg/mL,≥ 256 µg/mL,8 µg/mL,2 µg/mL,≥ 256 µg/mL,≥ 256 µg/mL,≥ 256 µg/mL,8 µg/mL,≥ 256 µg/mL,≥ 256 µg/mL,2 µg/mL,2 µg/mL,8 µg/mL
CC1CCC(=N/N=C2\NC(=O)CS2)CC1 (centres undefined),≥ 256 µg/mL,≥ 256 µg/mL,≥ 256 µg/mL,16 µg/mL,16 µg/mL,≥ 256 µg/mL,≥ 256 µg/mL,≥ 256 µg/mL,16 µg/mL,≥ 256 µg/mL,≥ 256 µg/mL,16 µg/mL,16 µg/mL,16 µg/mL
CC(C)(C)C1CCCC/C1=N/N=C1\NC(=O)CS1 (centres undefined),≥ 256 µg/mL,≥ 256 µg/mL,≥ 256 µg/mL,8 µg/mL,2 µg/mL,≥ 256 µg/mL,≥ 256 µg/mL,≥ 256 µg/mL,8 µg/mL,≥ 256 µg/mL,≥ 256 µg/mL,2 µg/mL,2 µg/mL,8 µg/mL
C/C(=N/N=C1\NC(=O)CS1)C1CCCCC1,≥ 256 µg/mL,≥ 256 µg/mL,≥ 256 µg/mL,8 µg/mL,16 µg/mL,≥ 256 µg/mL,≥ 256 µg/mL,≥ 256 µg/mL,8 µg/mL,≥ 256 µg/mL,≥ 256 µg/mL,16 µg/mL,16 µg/mL,16 µg/mL
C/C(=N/N=C1\NC(=O)CS1)c1ccco1,≥ 256 µg/mL,≥ 256 µg/mL,≥ 256 µg/mL,2 µg/mL,2 µg/mL,≥ 256 µg/mL,≥ 256 µg/mL,≥ 256 µg/mL,2 µg/mL,≥ 256 µg/mL,≥ 256 µg/mL,2 µg/mL,2 µg/mL,2 µg/mL
O=C1CS/C(=N/N=C\c2cccs2)N1,≥ 256 µg/mL,≥ 256 µg/mL,≥ 256 µg/mL,256 µg/mL,256 µg/mL,≥ 256 µg/mL,≥ 256 µg/mL,≥ 256 µg/mL,256 µg/mL,≥ 256 µg/mL,≥ 256 µg/mL,256 µg/mL,256 µg/mL,256 µg/mL
C/C(=N/N=C1\NC(=O)CS1)c1ccccc1,≥ 256 µg/mL,≥ 256 µg/mL,≥ 256 µg/mL,2 µg/mL,16 µg/mL,≥ 256 µg/mL,≥ 256 µg/mL,≥ 256 µg/mL,2 µg/mL,≥ 256 µg/mL,≥ 256 µg/mL,16 µg/mL,8 µg/mL,16 µg/mL
O=C1CS/C(=N/N=C\c2ccccc2[N+](=O)[O-])N1,≥ 256 µg/mL,≥ 256 µg/mL,≥ 256 µg/mL,8 µg/mL,128 µg/mL,≥ 256 µg/mL,≥ 256 µg/mL,≥ 256 µg/mL,16 µg/mL,≥ 256 µg/mL,≥ 256 µg/mL,8 µg/mL,16 µg/mL,4 µg/mL
C/C(=N/N=C1\NC(=O)CS1)c1cccc([N+](=O)[O-])c1,≥ 256 µg/mL,≥ 256 µg/mL,≥ 256 µg/mL,4 µg/mL,2 µg/mL,≥ 256 µg/mL,≥ 256 µg/mL,≥ 256 µg/mL,2 µg/mL,≥ 256 µg/mL,≥ 256 µg/mL,2 µg/mL,4 µg/mL,2 µg/mL
O=C1CS/C(=N/N=C\c2cccc([N+](=O)[O-])c2)N1,≥ 256 µg/mL,≥ 256 µg/mL,≥ 256 µg/mL,8 µg/mL,4 µg/mL,≥ 256 µg/mL,≥ 256 µg/mL,≥ 256 µg/mL,16 µg/mL,≥ 256 µg/mL,≥ 256 µg/mL,8 µg/mL,8 µg/mL,16 µg/mL
